M1 agonist: M1 muscarinic receptor agonists, primary screen, CHO-M1 cells, Fluo-4 calcium, agonist mode | Muscarinic acetylcholine receptor M1 | 64,000 tested, 3% active | Fluo-4 calcium fluorescence; active compounds read high | B-score at 10 µM;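 active = fluorescence rise, raw or as B-score row- and column-corrected plate score, outside the 99.7% band of its plate's samples, either direction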
M1 antag: antagonists of rat M1 muscarinic receptor | Muscarinic acetylcholine receptor M1 (Rattus norvegicus), P08482 | CHO-M1 cells, Fluo-4 calcium, ACh EC80 antagonist mode; active compounds read low | B-score at 10 µM | 64,000 tested, 3.4% active | AID 628, 2007;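 active = calcium fluorescence response, raw or row-and-column corrected B-score, differing from the plate sample mean either way at a set confidence level, mostly lower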
D1 allo mod: D1 CRE-luciferase signal change, two-sided – cell-based, HEK293 D1, dopamine EC30, D1 allosteric modulator project, primary screen. D(1A) dopamine receptor (Homo sapiens), P21728. dopamine EC30 potentiation; actives deviate in either direction. B-score at 10 µM. 58,000 tested, 5.9% active. AID 641, 2007;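 active = luminescence count or its row- and column-corrected plate score outside the 99.7% band of the plate's sample wells, on either side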
S1P1 ag pot: S1P1 agonists and agonism potentiators, primary screen, cell-based, primary and confirmation screens, CRE-bla reporter; AID 449, 2006; activation, % at 9.5 µM; 56,000 tested, 0.57% active; S1P1 CRE-bla cells, forskolin, beta-lactamase FRET, potentiator mode; S1P1 agonist co-added at EC20, 2 nM; 100% = saturating reference agonist, 0% = basal; Sphingosine 1-phosphate receptor 1 (Homo sapiens), P21453;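 active = activation above a cutoff set at the mean activation of all tested compounds plus 3 SD, cut at about 54% in these data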;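 also: forskolin at 4 µM as EC80 and the EC20 agonist is SEW2871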
S1P3 ag: human S1P3 receptor agonists, primary screen, cell-based, primary and confirmation, NFAT-BLA reporter | Sphingosine 1-phosphate receptor 3 (Homo sapiens), Q99500 | S1P3 NFAT-BLA reporter cells, agonism, FRET ratio; relative to 1 µM S1P, basal subtracted | activation, % at 4.5 µM | 60,000 tested, 0.1% active;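 active = activation above the screen-wide mean plus 3 SD, cut at about 4.5% in these data, passing the limit was not always enough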
Target sequence (Q99500 whole entry, looked up): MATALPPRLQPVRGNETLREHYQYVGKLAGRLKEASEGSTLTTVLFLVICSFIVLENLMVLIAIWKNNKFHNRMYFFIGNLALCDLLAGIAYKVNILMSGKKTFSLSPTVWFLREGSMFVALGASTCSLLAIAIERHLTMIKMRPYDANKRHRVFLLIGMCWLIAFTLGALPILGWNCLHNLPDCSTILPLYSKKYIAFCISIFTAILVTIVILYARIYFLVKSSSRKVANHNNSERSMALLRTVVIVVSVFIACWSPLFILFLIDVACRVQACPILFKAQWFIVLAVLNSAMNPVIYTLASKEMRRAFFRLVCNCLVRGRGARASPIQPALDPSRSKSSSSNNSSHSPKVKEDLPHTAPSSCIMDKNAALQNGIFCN
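Material: Human S1P3 NFAT-BLA reporter CHO cells | Incubation: Overnight plating, 4 h compound 37 °C, 2 h substrate RT | Signal: FRET β-lactamase substrate fluorescence, excitation 405 nm, 460/535 nm emission ratio, background-subtracted | Compound: 4.5 µM final, single dose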
TNAP act DEA: human TNAP enzyme activators, primary screen, biochemical, luminescent, intermediate phosphate acceptor level; 64,000 tested, under 10 active; activation factor at 20 µM; AID 813, 2007; Alkaline phosphatase, tissue-nonspecific isozyme (Homo sapiens), P05186; purified TNAP, CDP-star luminescence, 100 mM DEA, 30 min; active compounds read high; scale: 0 levamisole-inhibited, 1 vehicle-only enzyme;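 active = activation factor of at least 2 at 20 µM, relative to controls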
M1 antag confirm: rat M1 muscarinic receptor antagonists, confirmation, CHO cells, Fluo-4 calcium, duplicate; shares compounds with M1 antag; ACh EC80 antagonism; active compounds read low; calcium response (max-min fluorescence) at 10 µM; 1,700 tested, 43% active;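 active = calcium response below the same-plate mean of wells given acetylcholine alone at its 80%-effect dose, minus 3 SD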
mGluR4 antag: human mGluR4 response to M1 antagonist hits, M1 allosteric modulator project, cell-based, antagonist mode, secondary assay 1 | AID 678, 2007 | shares compounds with M1 antag | 1,700 tested, 0.9% active | fluorescence response (max-min) at 10 µM | CHO-mGluR4 calcium flux, Fluo-4 fluorescence, glutamate EC80; active compounds read low;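 active = fluorescence response below the plate's average for near-maximal glutamate wells, less 3 SD of those wells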;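 also: raw unnormalized fluorescence span taken in the window right after glutamate addition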
Large screens that a line does not name were inactive (follow-up assays come after a bar, where shown). The list is not random: actives were taken first. Their share in the collection is about 11%.

CCCCOC(=O)c1ccc(OC(=O)c2cccnc2)cc1	M1 antag -5.1 | M1 antag confirm inactive | mGluR4 antag inactive
Cc1occc1-c1nnc(SCC(=O)c2ccc(F)cc2)o1	none
COc1ccccc1NC(=O)N1CCN(c2ncccn2)CC1	none (no result: TNAP act DEA)
Brc1cccc(-c2cnc3n2CCCCC3)c1	M1 antag -12, D1 allo mod -3.3 | M1 antag confirm 81 | mGluR4 antag inactive
O=C(OCn1nnc2ccccc2c1=O)C1COc2ccccc2O1 (stereo not given)	none
CCC(=O)Nc1ccc(S(=O)(=O)c2ccc(NC(=O)CC)cc2)cc1	none
N#Cc1nc(COc2ccc(-c3ccccc3)cc2)oc1NCCCN1CCOCC1	M1 antag -3 | M1 antag confirm inactive | mGluR4 antag inactive
COC(=O)c1ccc(CSc2nnc(SCc3ccc(C(=O)OC)o3)s2)o1	none (no result: TNAP act DEA)
Cn1c(=O)cc(SCC(=O)N2CCN(Cc3ccc4c(c3)OCO4)CC2)c2ccccc21	M1 antag -2.1 | M1 antag confirm 474 | mGluR4 antag inactive
CCOc1ccc(Cn2nnc(C(=O)NCc3ccc(OC)cc3)c2N)cc1	M1 antag -1.6 | M1 antag confirm inactive | mGluR4 antag inactive
Cc1ccccc1COc1ccc(/C(O)=C2/C(=O)C(=O)N(CCCn3ccnc3)C2c2ccco2)cc1 (stereo not given)	none (no result: D1 allo mod)
O=S(=O)(c1cccc2nsnc12)N1CCc2ccccc21	none
Cc1cc(C)n(S(=O)(=O)c2ccc(Cl)c(Cl)c2Cl)n1	none (no result: S1P1 ag pot)
Cn1c(SCc2ccc(Br)cc2)nnc1-c1cccs1	M1 antag -4.4 | M1 antag confirm inactive | mGluR4 antag inactive
Cc1ccc(NCc2nnc3n2CCCCC3)cc1	none
CCOc1ccccc1N1Cc2cc(C)c(C)cc2C1	M1 antag -1.5 | M1 antag confirm inactive | mGluR4 antag inactive
c1ccc(CNc2ccc3c(c2)ncn3C2CCCCC2)nc1	M1 antag -4.9 | M1 antag confirm inactive | mGluR4 antag inactive
O=c1c2ccccc2nc(SCc2nc(-c3ccccc3)no2)n1-c1ccc(F)cc1	none
CCOc1ccc2nc(NC3=NCN(Cc4ccco4)CN3)nc(C)c2c1	none
COC(=O)c1sccc1NC(=O)Cn1cnc2c1c(=O)n(C)c(=O)n2C	none (no result: S1P1 ag pot)
CCOC(=O)C1=C(C)N=c2s/c(=C/c3ccco3)c(=O)n2C1c1cccc(OC)c1 (stereo not given)	none
CCOC(=O)c1ccc(NC(=O)NCCN2CCCCC2)cc1	M1 antag -3.4 | M1 antag confirm inactive | mGluR4 antag inactive
CCN(CC)C(=O)CSc1nc2ccccc2c(=O)n1CCC(=O)NCc1ccc(F)cc1	none
O=C(CSc1nnc(-c2cc3ccccc3cc2O)n1Cc1ccco1)c1ccc(F)cc1	none
CCOC(=O)c1[nH]c2ccc(OCC)cc2c1NC(=O)CN1CCN(c2ccccc2)CC1	none
COc1ccc(S(=O)(=O)N(C)CC(=O)NCc2cccnc2)cc1C	none (no result: S1P1 ag pot)
CCOC(=O)N1CCC(Nc2c(NCCN3CCN(Cc4ccccc4)CC3)c(=O)c2=O)CC1	M1 antag -6.7 | M1 antag confirm inactive | mGluR4 antag inactive
CN(C)c1nc(N)nc(N(c2ccccc2)c2ccccc2)n1	none
Cc1cc2nnc(SCC(=O)NCc3ccco3)n2c2ccccc12	none (no result: TNAP act DEA)
CC(=O)C(Sc1ccc2nnc(-c3ccc(F)cc3)n2n1)C(C)=O	none
Cn1c(=O)c(C(=O)CSc2nncs2)c(N)n(Cc2ccccc2)c1=O	none
COc1ccc(S(=O)(=O)N2CCN(C3CCN(Cc4ccccc4)CC3)CC2)cc1	M1 antag -11 | M1 antag confirm 189 | mGluR4 antag inactive
CS(=O)(=O)Nc1ccc(C(=O)NCc2ccco2)cc1	none
CC(C)CCNC(=O)Cn1c(=O)oc2cc(S(=O)(=O)N3CCc4ccccc43)ccc21	M1 antag -4.5 | M1 antag confirm 478 | mGluR4 antag inactive
COc1ccc(-c2noc(CSc3nc4ccccc4c(=O)n3-c3ccccc3)n2)cc1OC	M1 antag -3.9 (no result: D1 allo mod, S1P1 ag pot) | M1 antag confirm inactive | mGluR4 antag inactive
Cc1ccc(Nc2nc(CSc3nnnn3C)cs2)cc1	M1 antag -4.8 | M1 antag confirm inactive | mGluR4 antag inactive
COc1cccc(CN2CCCN(S(=O)(=O)c3ccc(Br)cc3)CC2)c1	M1 antag -10 | M1 antag confirm 301 | mGluR4 antag inactive
O=C(CSc1nnc(CNc2ccc(F)cc2)n1Cc1ccccc1)N1CCOCC1	none
CC(C)OC(=O)C1C2C=CC3(CN(Cc4cccs4)C(=O)C13)O2 (stereo not given)	none
CCCCOC(=O)Nc1cccc(C(C)=O)c1	M1 antag -4.8 | M1 antag confirm inactive | mGluR4 antag inactive
CCn1ncc(C2=NOC(C(=O)Nc3c(C)n(C)n(-c4ccccc4)c3=O)C2)c1C (stereo not given)	none
OCCN=C(c1ccccc1)C12CN3CN(CN(C3)C1)C2	M1 antag -2.4 (no result: D1 allo mod) | M1 antag confirm inactive | mGluR4 antag inactive
CCOC(=O)c1ccc(S(=O)(=O)n2c(CN3CCCCC3)nc3ccccc32)cc1	none
CC1(C)CC2CC(C)(CN2c2ncnc3ccccc23)C1 (stereo not given)	M1 antag -2.2 | M1 antag confirm inactive | mGluR4 antag inactive
O=C(CN1CCC(O)CC1)N1c2ccccc2C=Cc2ccccc21	M1 antag -5.6 | M1 antag confirm 243 | mGluR4 antag inactive
COC(=O)c1ccc(Oc2nc(N3CCCCC3)nc(N3CCOCC3)n2)cc1	M1 antag -2.3 (no result: S1P1 ag pot) | M1 antag confirm inactive | mGluR4 antag inactive
